Measurements from ChEMBL document CHEMBL4312006, “A novel chalcone derivative as Nrf2 activator attenuates learning and memory impairment in a scopolamine-induced mouse model” (Eur J Med Chem, 2020).
Activity calls are given as the source filed them. The rule behind the calls is not given here.

Tests used:
[1] = biological target: T1, Nuclear factor erythroid 2-related factor 2 (Mus musculus) (UniProt Q60795); test: Activation of NRF2 in mouse BV2 cells assessed reduction in LPS-stimulated IL-6 level preincubated for 3 hrs followed by LPS stimulation for 24 hrs by ELISA; type: cell-based
T1 sequence (whole entry): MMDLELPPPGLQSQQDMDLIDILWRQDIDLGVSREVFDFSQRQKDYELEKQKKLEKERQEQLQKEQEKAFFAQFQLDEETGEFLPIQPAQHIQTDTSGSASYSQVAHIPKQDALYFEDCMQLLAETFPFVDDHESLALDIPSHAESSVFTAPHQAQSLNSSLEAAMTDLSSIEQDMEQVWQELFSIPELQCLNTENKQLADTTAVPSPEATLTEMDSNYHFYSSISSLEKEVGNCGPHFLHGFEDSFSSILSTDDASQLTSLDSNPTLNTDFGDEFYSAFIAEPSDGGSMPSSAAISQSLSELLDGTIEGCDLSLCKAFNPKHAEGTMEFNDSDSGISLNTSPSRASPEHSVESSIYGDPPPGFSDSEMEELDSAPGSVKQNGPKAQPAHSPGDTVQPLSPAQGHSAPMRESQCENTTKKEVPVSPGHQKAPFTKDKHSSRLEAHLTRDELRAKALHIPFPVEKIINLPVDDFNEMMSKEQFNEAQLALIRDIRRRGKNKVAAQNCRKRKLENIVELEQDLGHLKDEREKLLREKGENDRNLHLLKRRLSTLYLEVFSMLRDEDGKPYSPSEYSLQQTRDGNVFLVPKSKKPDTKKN
Procedure, shortened: (§1)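 BV-2 cells pre-incubated with a range of compound concentrations for 3 h, then stimulated with 0.2 μg/mL LPS for 24 h. TNF-α or IL-6 in the culture medium quantified by sandwich ELISA kits. Compared with LPS-treated control by one-way ANOVA with Dunnett's test.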

[2] = biological target: T1, Nuclear factor erythroid 2-related factor 2 (Mus musculus); test: Activation of NRF2 in mouse BV2 cells assessed as inhibition of LPS-stimulated NO production preincubated for 6 hrs followed by LPS stimulation for 24 hrs by Griess reagent-based assay; type: cell-based
Procedure, shortened: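 BV-2 cells pretreated with a range of compound concentrations for 6 h, then stimulated with 1 µg/mL LPS for 24 h. Medium nitrite measured by Griess reaction (sulfanilamide/phosphoric acid, then NED, 5 min each at room temperature in the dark). Absorbance at 540 nm read against a nitrite standard curve.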

CYP2C9 = CYP2C9 (Homo sapiens, UniProt P11712); test: Inhibition of CYP2C9 (unknown origin) assessed as remaining activity relative to control; type: ADME
[3] = biological target: T1, Nuclear factor erythroid 2-related factor 2 (Mus musculus); test: Activation of NRF2 in mouse BV2 cells assessed as increase in HO1 protein expression at 10 uM incubated for 12 hrs by Western blot analysis; type: cell-based
Procedure, shortened: (§2)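 BV-2 cells washed in ice-cold PBS and lysed on ice for 40 min in RIPA buffer with protease inhibitors. Nuclear fractions prepared separately. 10 μg protein run on SDS-PAGE and blotted to PVDF. Membranes blocked in 5% skim milk/TBST and probed overnight at 4 °C for Nrf2, HO-1, GCLM or SOD1. HRP secondary with ECL detection. Band densities normalised to Lamin B1 or β-actin.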

[4] = biological target: T1, Nuclear factor erythroid 2-related factor 2 (Mus musculus); test: Activation of NRF2 in mouse BV2 cells assessed reduction of LPS-stimulated TNF-alpha level preincubated for 3 hrs followed by LPS stimulation for 24 hrs by ELISA; type: cell-based; procedure, shortened: as §1
CYP3A4 = CYP3A4 (Homo sapiens, UniProt P08684); test: Inhibition of CYP3A4 (unknown origin) assessed as remaining activity relative to control; type: ADME
[5] = Lipophilicity, log P of the compound; type: physicochemical; conditions: octanol/water
[6] = biological target: T1, Nuclear factor erythroid 2-related factor 2 (Mus musculus); test: Activation of NRF2 in mouse BV2 cells assessed as increase in SOD activity incubated for 24 hrs by WST-1 based assay; type: cell-based
Procedure, shortened: (§3)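 BV-2 cells (1.0×10^6) treated with compound for 24 h, or for 6 h followed by 400 μM H2O2 for 18 h. Cells washed, sonicated in ice-cold PBS and centrifuged; supernatant assayed by WST-1/superoxide inhibition. Activity derived from the IC50 of the inhibition curve and given as U/mg protein (1 U = 50% inhibition of WST-1 reduction).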

[7] = biological target: T1, Nuclear factor erythroid 2-related factor 2 (Mus musculus); test: Activation of NRF2 in mouse BV2 cells assessed as inhibition of LPS-stimulated iNOS expression at 10 uM preincubated for 3 hrs followed by LPS stimulation for 24 hrs by Western blot analysis relative to control; type: cell-based; parameters: scale not given: the % may be the effect or the level left
Procedure, shortened: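 LPS-stimulated BV-2 cells pretreated with compound for 3 h. iNOS immunoblot (1:500) on 10 μg RIPA lysate protein, detected by ECL. Densities normalised to β-actin or Lamin B1 and compared with LPS-treated control.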

[8] = biological target: T1, Nuclear factor erythroid 2-related factor 2 (Mus musculus); test: Activation of NRF2 in mouse BV2 cells assessed as increase in GCLM protein expression incubated for 12 hrs by Western blot analysis; type: cell-based; procedure, shortened: as §2
Mus musculus = test: Antioxidant activity in mouse assessed as inhibition of scopolamine-induced reduction in SOD activity at 30 mg/kg, po administered for 5 days and measured on day 5 by WST-1 based assay; type: functional, organism-based
Procedure, shortened: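 Male C57BL/6N mice (10 weeks) dosed 30 mg/kg/day compound in saline by oral gavage for 5 days, with scopolamine 2 mg/kg i.p. Hippocampus homogenised in sucrose buffer (pH 7.4) and centrifuged 40 min at 4 °C. SOD activity in the supernatant measured by WST-1 kit and given as U/mg protein. One-way ANOVA with Tukey's test.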

[9] = biological target: T1, Nuclear factor erythroid 2-related factor 2 (Mus musculus); test: Activation of NRF2 in mouse BV2 cells assessed as increase in HO1 mRNA level at 0.1 to 10 uM incubated for 8 hrs by qRT-PCR analysis; type: cell-based
Procedure, shortened: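 BV-2 microglia grown in RPMI 1640 with 10% FBS, 2.05 mM L-glutamine and penicillin-streptomycin at 37 °C, 5% CO2. Cells exposed to a range of compound concentrations for 8 h. Ho-1 or Gclm mRNA measured by qRT-PCR and expressed relative to untreated control. Means ± SEM, one-way ANOVA with Dunnett's test.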

[10] = biological target: T1, Nuclear factor erythroid 2-related factor 2 (Mus musculus); test: Activation of NRF2 in mouse BV2 cells assessed as inhibition of H2O2-induced reduction in SOD activity incubated for 6 hrs followed by H2O2 stimulation and measured after 18 hrs by WST-1 based assay; type: cell-based; procedure, shortened: as §3
BV-2 = test: Inhibition of H2O2-stimulated ROS production in mouse BV2 cells preincubated for 24 hrs followed by H2O2 stimulation for 20 mins by DCFH-DA dye based assay; type: functional, cell-based
Procedure, shortened: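 BV-2 cells treated with a range of compound concentrations for 24 h at 37 °C. Loaded with 20 μM DCFH-DA for 40 min, then 200 μM H2O2 added for 20 min at 37 °C in the dark. DCF fluorescence read at ex 480 nm / em 530 nm. Compared with H2O2-treated control.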

[11] = Stability in rat plasma assessed as compound remaining after 30 mins; type: ADME, cell-free; conditions: read-out: Stability
[12] = biological target: T1, Nuclear factor erythroid 2-related factor 2 (Mus musculus); test: Activation of NRF2 in mouse BV2 cells assessed as upregulation of HO1 at 20 uM by ELISA relative to control; type: cell-based
[13] = biological target: T1, Nuclear factor erythroid 2-related factor 2 (Mus musculus); test: Activation of NRF2 in mouse BV2 cells assessed as increase in nuclear NRF2 level incubated for 6 hrs by Western blot analysis; type: cell-based; procedure, shortened: as §2
[14] = biological target: T1, Nuclear factor erythroid 2-related factor 2 (Mus musculus); test: Activation of NRF2 in mouse BV2 cells assessed as increase in nuclear NRF2 level at 10 uM incubated for 2 hrs by Western blot analysis; type: cell-based; procedure, shortened: as §2

Chain of CYP2C9 (P11712 whole entry): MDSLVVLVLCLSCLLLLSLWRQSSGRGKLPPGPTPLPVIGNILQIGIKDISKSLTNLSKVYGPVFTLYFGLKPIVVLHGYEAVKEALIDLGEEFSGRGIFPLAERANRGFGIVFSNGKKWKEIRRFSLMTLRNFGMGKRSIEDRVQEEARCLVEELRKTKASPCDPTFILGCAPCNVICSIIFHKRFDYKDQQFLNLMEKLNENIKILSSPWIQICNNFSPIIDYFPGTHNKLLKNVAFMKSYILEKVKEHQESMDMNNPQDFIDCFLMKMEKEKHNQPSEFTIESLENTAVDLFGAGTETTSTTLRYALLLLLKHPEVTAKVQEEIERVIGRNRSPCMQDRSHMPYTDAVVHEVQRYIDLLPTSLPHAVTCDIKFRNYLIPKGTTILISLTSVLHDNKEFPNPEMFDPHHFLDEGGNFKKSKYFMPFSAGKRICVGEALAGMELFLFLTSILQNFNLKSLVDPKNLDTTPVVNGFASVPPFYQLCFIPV
Chain of CYP3A4 (P08684 whole entry): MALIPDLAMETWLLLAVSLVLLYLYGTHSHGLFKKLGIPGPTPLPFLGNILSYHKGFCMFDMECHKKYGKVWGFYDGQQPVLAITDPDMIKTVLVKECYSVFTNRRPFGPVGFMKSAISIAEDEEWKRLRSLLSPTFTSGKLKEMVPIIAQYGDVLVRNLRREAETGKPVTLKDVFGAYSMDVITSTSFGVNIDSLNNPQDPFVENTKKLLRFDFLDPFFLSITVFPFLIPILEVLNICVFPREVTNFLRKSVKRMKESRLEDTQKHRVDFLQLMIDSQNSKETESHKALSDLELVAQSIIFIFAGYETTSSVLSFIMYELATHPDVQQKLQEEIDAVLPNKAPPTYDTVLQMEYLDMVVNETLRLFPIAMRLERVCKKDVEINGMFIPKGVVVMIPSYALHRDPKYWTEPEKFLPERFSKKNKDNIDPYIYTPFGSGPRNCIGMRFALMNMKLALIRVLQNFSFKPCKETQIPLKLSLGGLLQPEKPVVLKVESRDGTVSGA

## CN1CCN(C(=O)COc2ccc(C(=O)/C=C/c3ccccc3C(F)(F)F)cc2)CC1.Cl
[1]
  Activity: Dose-dependent effect
[2]
  Activity: Dose-dependent effect
CYP2C9
  activity: 95.1%
[3]
  fold change (FC): > 7
[4]
  Activity: Dose-dependent effect
CYP3A4
  activity: > 100%
[5]
  logP: 3.22
[6]
  Activity: Dose-dependent effect
[7]
  Activity: 100%
[8]
  Activity: Dose-dependent effect
Mus musculus
  Activity: Active
[9]
  Activity: Active
[10]
  Activity: Active
BV-2
  inhibition: Dose-dependent effect
[11]
  remaining at 0.5 h: 99.3%
[12]
  Activity: 589%
[13]
  Activity: Dose-dependent effect
[14]
  Activity: Active
